Measured values gathered from unrelated publications.
Protocols differ between the studies behind these lines.
Target: Serine/threonine-protein kinase Nek1 (NEK1, Homo sapiens, UniProt Q96PY6)
Sequence (Q96PY6 1-1258, as in one of the studies): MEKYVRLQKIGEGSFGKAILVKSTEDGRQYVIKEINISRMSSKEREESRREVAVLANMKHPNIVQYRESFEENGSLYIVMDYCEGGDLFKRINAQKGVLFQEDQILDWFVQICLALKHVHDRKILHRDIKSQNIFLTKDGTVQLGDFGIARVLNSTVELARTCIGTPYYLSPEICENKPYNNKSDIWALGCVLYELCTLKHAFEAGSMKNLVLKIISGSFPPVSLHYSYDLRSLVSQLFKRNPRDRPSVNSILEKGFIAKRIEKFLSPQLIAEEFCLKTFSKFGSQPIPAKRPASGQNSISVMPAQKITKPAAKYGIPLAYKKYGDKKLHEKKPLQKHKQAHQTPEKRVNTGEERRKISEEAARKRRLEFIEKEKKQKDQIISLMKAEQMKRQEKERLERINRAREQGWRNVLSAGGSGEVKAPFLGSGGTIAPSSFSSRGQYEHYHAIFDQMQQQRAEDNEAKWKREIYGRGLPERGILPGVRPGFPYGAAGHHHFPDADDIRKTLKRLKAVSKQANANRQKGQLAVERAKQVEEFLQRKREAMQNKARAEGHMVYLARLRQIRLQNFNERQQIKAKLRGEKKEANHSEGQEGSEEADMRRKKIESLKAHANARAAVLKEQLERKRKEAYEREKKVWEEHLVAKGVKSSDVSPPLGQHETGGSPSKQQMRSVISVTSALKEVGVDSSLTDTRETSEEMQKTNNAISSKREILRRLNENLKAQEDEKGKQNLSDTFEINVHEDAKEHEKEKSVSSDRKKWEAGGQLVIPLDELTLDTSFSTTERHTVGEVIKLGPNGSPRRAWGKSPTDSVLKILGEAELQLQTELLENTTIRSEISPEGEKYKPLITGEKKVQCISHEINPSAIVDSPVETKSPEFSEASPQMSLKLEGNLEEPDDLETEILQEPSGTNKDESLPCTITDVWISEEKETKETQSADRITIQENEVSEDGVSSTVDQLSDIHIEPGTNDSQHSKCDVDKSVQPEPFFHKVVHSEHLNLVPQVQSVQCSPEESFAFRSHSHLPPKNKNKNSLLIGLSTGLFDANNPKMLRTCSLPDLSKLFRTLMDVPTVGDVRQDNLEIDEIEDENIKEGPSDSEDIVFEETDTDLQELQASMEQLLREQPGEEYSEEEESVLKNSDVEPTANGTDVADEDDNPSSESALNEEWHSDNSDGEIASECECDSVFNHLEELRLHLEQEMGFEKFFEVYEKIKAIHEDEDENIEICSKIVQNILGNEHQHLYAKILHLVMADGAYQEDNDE

Compound	assay	setting	endpoint	result
CO[C@@H]1[C@H](N(C)C(=O)c2ccccc2)C[C@H]2O[C@]1(C)n1c3ccccc3c3c4c(c5c6ccccc6n2c5c31)C(=O)NC4	enzyme activity, inhibitor	1 µM	inhibition	0%
C#Cc1cc(-c2cc(Nc3nc(N[C@@H](C)c4ccc(F)cn4)ncc3Cl)n[nH]2)ccc1C=O	enzyme activity, inhibitor	0.2 µM	inhibition	70.2%
Cc1cc(O)c(-c2ccc([C@@H](C)CN(C)C)cc2)c2c1[nH]c(=O)c1sccc12	enzyme activity, inhibitor	0.1 µM	inhibition	-3.68%
CCCCC(=O)Nc1ccc(-c2ccc3ncn(CCC)c(=O)c3c2)cn1	binding, competition with immobilised ligand	0.5 µM	remaining binding	95%
C[C@H]1CC[C@H](n2c3cnccc3c3cnc(Nc4ccc5c(n4)CCN(C(=O)CO)C5)nc32)CC1	cell-free assay	1 µM	remaining signal	85%
CC#CC(=O)N1CCC[C@H]1c1nc(-c2ccc(C(=O)Nc3ccccn3)cc2)c2c(N)nccn12	enzyme activity, inhibitor	1 µM	inhibition	8%
C1=C/COCc2cc(ccc2OCCN2CCCC2)Nc2nccc(n2)-c2cccc(c2)COC/1	binding	0.1 µM	remaining binding	98%
COc1ccc2[nH]c3c4[nH]c5ccc(OC)cc5c4c4c(c3c2c1)C(=O)NC4=O	binding	1 µM	remaining binding	100%
COc1ccc2oc(-c3ccc4nc(N)oc4c3)c/c(=N\c3ccccc3NC(=O)CCN)c2c1	binding	1 µM	remaining binding	108%
